The target in assay [1] is T1, NUAK family SNF1-like kinase 2 (Homo sapiens) (UniProt Q9H093).
T1 sequence (whole entry): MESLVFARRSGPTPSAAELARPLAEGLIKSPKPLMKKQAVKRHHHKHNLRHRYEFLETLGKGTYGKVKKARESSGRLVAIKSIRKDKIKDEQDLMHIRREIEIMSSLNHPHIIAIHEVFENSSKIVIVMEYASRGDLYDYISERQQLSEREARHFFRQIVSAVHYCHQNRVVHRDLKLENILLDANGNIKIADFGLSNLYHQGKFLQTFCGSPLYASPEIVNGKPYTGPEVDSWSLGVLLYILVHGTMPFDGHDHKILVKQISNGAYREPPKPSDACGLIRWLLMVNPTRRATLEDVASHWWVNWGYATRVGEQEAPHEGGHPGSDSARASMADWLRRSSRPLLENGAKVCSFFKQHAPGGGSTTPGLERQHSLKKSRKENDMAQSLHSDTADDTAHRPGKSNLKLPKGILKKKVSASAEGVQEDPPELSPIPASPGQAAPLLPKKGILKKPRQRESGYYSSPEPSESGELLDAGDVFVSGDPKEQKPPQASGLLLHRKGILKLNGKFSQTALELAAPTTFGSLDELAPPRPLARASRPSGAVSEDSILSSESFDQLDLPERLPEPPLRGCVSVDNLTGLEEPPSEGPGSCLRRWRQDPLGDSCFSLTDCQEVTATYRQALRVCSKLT
The experiment in a line: Inhibition of SNARK at 1 uM.

The target in assay [2] is T2, Ephrin type-B receptor 4 (Homo sapiens) (UniProt P54760).
T2 sequence (whole entry): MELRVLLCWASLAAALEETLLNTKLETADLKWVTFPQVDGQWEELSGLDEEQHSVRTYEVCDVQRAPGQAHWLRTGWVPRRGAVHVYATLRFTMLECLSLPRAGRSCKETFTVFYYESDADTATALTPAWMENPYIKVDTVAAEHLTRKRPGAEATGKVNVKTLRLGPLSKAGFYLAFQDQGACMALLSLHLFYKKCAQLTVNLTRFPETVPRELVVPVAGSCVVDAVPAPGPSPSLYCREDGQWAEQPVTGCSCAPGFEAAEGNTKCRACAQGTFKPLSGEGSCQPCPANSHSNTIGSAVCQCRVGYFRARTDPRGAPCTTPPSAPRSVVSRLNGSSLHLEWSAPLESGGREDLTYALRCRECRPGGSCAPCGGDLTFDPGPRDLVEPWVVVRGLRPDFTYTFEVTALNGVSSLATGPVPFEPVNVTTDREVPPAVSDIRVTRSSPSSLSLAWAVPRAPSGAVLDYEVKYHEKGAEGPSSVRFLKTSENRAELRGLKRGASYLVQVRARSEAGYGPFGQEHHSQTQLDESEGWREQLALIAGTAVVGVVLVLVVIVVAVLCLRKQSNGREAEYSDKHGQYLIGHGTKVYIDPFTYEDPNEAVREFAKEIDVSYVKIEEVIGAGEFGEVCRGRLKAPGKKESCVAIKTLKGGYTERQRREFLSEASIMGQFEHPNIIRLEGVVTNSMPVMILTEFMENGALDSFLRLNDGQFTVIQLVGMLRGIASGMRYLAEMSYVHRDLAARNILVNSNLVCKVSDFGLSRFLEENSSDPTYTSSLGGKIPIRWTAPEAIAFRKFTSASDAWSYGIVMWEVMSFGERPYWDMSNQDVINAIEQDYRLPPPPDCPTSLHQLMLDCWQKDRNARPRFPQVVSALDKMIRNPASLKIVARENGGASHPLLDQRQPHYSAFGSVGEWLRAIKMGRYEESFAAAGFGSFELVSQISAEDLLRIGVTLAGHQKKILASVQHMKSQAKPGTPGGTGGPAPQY
Nature of the assay: Inhibition of EPHB4 at 1 uM. Put shortly: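 Single-concentration screen using Ambit Bioscience KINOMEscan technology across a panel of 250–400 kinases. Per-kinase inhibition from this screen was summarized as S(90), the fraction of kinases inhibited by more than 90%.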

The target in assay [3] is Cyclin-dependent kinase 2 (Homo sapiens) (UniProt P24941). Nature of the assay: Inhibition of CDK2 at 1 uM. Summed up:
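Ambit KINOMEscan screen at a single concentration across a 250–400 kinase panel, recorded as percent inhibition. Selectivity was expressed as S(90), the fraction of kinases inhibited >90%.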

The target of assay [4] is Serine/threonine-protein kinase N1 (Homo sapiens) (UniProt Q16512). Nature of the assay: Inhibition of PKN1 at 1 uM.
The target of assay [5] is Tyrosine-protein kinase Fyn (Homo sapiens) (UniProt P06241). The experiment in a line: Inhibition of FYN at 1 uM. Summed up:
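Single-concentration screen on the Ambit KINOMEscan platform, run against a panel of 250–400 kinases. Per-kinase inhibition was also summarized as S(90), the fraction of kinases inhibited by more than 90%.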

Assay [6] deals with T3, Serine/threonine-protein kinase 17B (Homo sapiens) (UniProt O94768).
T3 sequence (whole entry): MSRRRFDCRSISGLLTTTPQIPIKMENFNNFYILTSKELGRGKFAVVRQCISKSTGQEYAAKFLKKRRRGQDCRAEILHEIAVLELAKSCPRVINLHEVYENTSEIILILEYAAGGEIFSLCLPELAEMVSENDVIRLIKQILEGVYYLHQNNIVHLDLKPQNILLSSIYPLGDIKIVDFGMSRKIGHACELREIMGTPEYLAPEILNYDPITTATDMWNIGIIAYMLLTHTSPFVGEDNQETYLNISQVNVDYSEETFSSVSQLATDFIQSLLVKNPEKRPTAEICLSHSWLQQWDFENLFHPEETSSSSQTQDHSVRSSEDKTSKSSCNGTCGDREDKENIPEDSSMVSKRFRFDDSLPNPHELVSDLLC
The experiment in a line: Inhibition of DRAK2 at 1 uM.

For assay [7], the system named is Phosphatidylinositol 4,5-bisphosphate 3-kinase catalytic subunit alpha isoform (Homo sapiens), P42336 [E545K]. Nature of the assay: Inhibition of PIK3CA E545K mutant at 1 uM.
Assay [8] has as its target Cyclin-dependent kinase 14 (Homo sapiens) (UniProt O94921). The experiment in a line: Inhibition of PFTK1 at 1 uM.

Phosphatidylinositol 4,5-bisphosphate 3-kinase catalytic subunit alpha isoform (Homo sapiens), P42336 [E545K], sequence (P42336 whole entry E545K, canonical isoform): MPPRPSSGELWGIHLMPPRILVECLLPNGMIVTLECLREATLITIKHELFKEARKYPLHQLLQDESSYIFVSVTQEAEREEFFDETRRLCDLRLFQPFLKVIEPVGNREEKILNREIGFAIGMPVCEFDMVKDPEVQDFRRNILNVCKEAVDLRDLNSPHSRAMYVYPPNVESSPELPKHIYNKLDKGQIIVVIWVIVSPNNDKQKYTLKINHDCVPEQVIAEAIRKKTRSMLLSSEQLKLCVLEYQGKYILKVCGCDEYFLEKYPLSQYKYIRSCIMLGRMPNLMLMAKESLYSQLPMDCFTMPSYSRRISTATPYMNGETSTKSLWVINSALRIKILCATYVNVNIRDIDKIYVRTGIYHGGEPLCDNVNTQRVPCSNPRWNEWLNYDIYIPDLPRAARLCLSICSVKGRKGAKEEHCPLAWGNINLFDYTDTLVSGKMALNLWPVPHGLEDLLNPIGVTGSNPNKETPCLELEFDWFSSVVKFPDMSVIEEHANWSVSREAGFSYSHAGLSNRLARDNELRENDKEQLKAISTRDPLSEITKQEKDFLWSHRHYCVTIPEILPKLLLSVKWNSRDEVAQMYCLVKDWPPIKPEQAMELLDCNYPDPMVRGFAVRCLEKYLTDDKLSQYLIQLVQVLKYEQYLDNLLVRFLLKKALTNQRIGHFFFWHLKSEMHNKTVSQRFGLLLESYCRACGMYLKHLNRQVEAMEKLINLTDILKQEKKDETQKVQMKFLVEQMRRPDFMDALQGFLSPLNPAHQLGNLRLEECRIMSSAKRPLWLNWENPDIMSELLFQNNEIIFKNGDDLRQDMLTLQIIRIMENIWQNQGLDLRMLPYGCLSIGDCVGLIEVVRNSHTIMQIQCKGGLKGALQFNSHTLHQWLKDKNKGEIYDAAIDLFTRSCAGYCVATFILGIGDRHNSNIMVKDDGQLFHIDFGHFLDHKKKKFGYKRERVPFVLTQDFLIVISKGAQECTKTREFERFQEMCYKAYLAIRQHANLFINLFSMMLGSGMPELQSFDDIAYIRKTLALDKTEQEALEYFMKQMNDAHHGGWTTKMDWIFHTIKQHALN
Cyclin-dependent kinase 14 (Homo sapiens), sequence (O94921 whole entry): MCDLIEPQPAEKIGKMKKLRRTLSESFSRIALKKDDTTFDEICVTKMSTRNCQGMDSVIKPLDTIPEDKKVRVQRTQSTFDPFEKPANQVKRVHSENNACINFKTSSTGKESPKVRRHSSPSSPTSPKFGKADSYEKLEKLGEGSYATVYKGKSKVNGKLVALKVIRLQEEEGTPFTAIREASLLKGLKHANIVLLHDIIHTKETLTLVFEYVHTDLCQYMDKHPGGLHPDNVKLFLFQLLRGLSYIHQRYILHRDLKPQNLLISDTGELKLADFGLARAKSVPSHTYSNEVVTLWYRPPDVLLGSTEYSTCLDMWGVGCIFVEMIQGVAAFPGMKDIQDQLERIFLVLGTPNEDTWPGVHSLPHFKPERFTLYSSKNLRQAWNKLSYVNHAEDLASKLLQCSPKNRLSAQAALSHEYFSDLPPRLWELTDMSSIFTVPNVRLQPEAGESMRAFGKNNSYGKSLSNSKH
Serine/threonine-protein kinase N1 (Homo sapiens), sequence (Q16512 2-942 limits assumed): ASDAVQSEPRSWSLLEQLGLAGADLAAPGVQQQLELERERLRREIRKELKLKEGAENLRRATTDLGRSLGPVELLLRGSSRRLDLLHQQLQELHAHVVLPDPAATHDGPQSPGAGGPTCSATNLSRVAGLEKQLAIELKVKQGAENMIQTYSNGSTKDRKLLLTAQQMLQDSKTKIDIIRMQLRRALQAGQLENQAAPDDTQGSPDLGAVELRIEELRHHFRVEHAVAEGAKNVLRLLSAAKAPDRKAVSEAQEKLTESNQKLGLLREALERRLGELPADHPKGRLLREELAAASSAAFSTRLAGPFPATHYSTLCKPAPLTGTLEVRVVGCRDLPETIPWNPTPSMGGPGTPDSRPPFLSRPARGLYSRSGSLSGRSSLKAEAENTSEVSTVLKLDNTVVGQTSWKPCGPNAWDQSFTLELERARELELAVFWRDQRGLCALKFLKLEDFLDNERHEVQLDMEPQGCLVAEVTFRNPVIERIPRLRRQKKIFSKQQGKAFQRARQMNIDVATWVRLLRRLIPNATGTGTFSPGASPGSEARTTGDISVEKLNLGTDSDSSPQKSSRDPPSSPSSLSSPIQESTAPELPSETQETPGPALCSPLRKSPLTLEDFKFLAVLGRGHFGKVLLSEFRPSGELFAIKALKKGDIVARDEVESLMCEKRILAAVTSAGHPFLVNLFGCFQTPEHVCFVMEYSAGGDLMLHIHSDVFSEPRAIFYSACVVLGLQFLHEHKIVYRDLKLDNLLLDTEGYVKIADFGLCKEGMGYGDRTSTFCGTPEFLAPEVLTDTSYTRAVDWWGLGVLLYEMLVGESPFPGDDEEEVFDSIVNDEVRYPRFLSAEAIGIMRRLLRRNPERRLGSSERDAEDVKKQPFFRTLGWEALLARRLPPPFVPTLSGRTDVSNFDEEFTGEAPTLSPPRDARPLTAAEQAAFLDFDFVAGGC
Tyrosine-protein kinase Fyn (Homo sapiens), sequence (P06241 2-537 limits assumed): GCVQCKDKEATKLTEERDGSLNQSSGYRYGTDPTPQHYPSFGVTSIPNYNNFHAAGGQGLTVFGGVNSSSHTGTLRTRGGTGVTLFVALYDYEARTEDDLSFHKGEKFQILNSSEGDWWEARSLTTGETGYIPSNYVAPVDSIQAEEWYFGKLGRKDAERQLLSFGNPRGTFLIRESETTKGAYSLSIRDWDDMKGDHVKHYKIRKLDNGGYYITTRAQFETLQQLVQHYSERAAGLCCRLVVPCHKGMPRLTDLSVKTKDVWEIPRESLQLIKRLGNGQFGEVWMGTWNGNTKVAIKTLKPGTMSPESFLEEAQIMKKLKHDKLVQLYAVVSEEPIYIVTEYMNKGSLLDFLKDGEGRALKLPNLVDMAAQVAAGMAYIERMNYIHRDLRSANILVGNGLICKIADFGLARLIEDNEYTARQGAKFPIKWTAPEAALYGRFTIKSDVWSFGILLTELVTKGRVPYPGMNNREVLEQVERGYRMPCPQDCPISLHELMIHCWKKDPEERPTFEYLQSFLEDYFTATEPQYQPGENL

A word on the inhibition: it is the drop in the measured response relative to a control, in per cent. With `FC(F)(F)c1ccc(Cl)cc1CN1CCNc2ncc(-c3ccnc(N4CCNCC4)c3)cc21`, the inhibition in assay [1] was 93%; in assay [2], < 50%; in assay [3] it was < 50%; in assay [4], 82%; in assay [5] it was < 50%; in assay [6] it was < 50%. Moreover, the inhibition in assay [7] and in assay [8] was < 50% throughout.
As to `CN1CCN(c2ccc(-c3cnc4c(c3)N(Cc3cc(Cl)ccc3Cl)CCN4)cn2)CC1`, the inhibition in assay [1] was 81%; in assay [2] it was < 50%; in assay [3], < 50%; in assay [4], < 50%; in assay [5], < 50%; in assay [6], < 50%. For the same compound, the inhibition in assay [7] and in assay [8] was < 50% in each case.
Take `COC1CCN(C(=O)c2ccc(-c3cnc4c(c3)N(Cc3cc(Cl)ccc3C(F)(F)F)CCN4)cc2)CC1`: the inhibition in assay [2], in assay [3] and in assay [5] was < 50% in each case.
As to `O=C(c1ccc(-c2cnc3c(c2)N(Cc2cc(Cl)ccc2C(F)(F)F)CCN3)cc1)N1CCCCC1`, the inhibition in assay [2], in assay [3] and in assay [5] was < 50% each time.
For `O=C(O)c1ccc(-c2cnc3c(c2)N(Cc2cc(Cl)ccc2C(F)(F)F)CCN3)cc1`, the inhibition in assay [2], in assay [3] and in assay [5] was < 50% in each case.
Turning to `CN1CCN(c2ccc(-c3cnc4c(c3)N(Cc3cc(F)ccc3F)CCN4)cn2)CC1`, the inhibition is 90% in assay [1]; < 50% in assay [2]; < 50% in assay [3]; < 50% in assay [4]; < 50% in assay [5]; < 50% in assay [6]. In addition, the inhibition in assay [7] and in assay [8] was < 50% in each case.
Consider `O=C(c1ccc(-c2cnc3c(c2)N(Cc2cc(Cl)ccc2C(F)(F)F)CCN3)cc1)N1CCC(N2CCCC2)CC1`, for which the inhibition in assay [2], in assay [3] and in assay [5] was < 50% in each case.
For `CN1CCN(c2ccc(-c3cnc4c(c3)N(Cc3c(F)ccc(F)c3Cl)CCN4)cn2)CC1`, the inhibition in assay [1] was 90%; in assay [2] it was < 50%; in assay [3], < 50%; in assay [4], < 50%; in assay [5], < 50%; in assay [6], < 50%. Moreover, the inhibition in assay [7] and in assay [8] was < 50% in each case.
On to `CC(=O)N1CCN(c2cc(-c3cnc4c(c3)N(Cc3cc(Cl)ccc3C(F)(F)F)CCN4)ccn2)CC1`, for which the inhibition was 71% in assay [1]; < 50% in assay [2]; < 50% in assay [3]; < 50% in assay [4]; < 50% in assay [5]; < 50% in assay [6]. For the same compound, the inhibition in assay [7] and in assay [8] was < 50% in each case.
As for `CN1CCN(c2ccc(-c3cnc4c(c3)N(Cc3cc(Cl)ccc3C(F)(F)F)CCN4)cn2)CC1`, the inhibition in assay [1] was 85%; in assay [2], < 50%; in assay [3], < 50%; in assay [4], < 50%; in assay [5] it was < 50%; in assay [6] it was < 50%. For the same compound, the inhibition in assay [7] and in assay [8] was < 50% each time.

Values taken from ChEMBL document CHEMBL1165965, “Synthesis and structure-activity relationships of 1,2,3,4-tetrahydropyrido[2,3-b]pyrazines as potent and selective inhibitors of the anaplastic lymphoma kinase” (Bioorg Med Chem, 2010).
